Measured values from ChEMBL document CHEMBL1152384, “First steps in the direction of synthetic, allosteric, direct inhibitors of thrombin and factor Xa” (Bioorg Med Chem Lett, 2009).
Calls of active or inactive are those of the source. No cut-off for these calls is given here.

Assays:
[1] = target: Prothrombin (Homo sapiens) (UniProt P00734); assay: Inhibition of human thrombin assessed as residual activity at < 4.3 mM by spectrophotometry
Method in brief: (§1)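 Thrombin activity read spectrophotometrically as the initial rate of hydrolysis of the chromogenic substrate Spectrozyme TH, with and without benzofuran inhibitor. Residual activity is expressed relative to the uninhibited enzyme.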

[2] = target: Coagulation factor X (Homo sapiens) (UniProt P00742); assay: Inhibition of human factor 10a assessed as residual activity at < 4.3 mM by spectrophotometry
Method in brief: (§2)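 Factor Xa activity followed by spectrophotometric measurement of the initial rate of hydrolysis of the chromogenic substrate S-2772, with and without benzofuran inhibitor. Residual activity is taken relative to the uninhibited enzyme.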

[3] = target: Prothrombin (Homo sapiens) (UniProt P00734); assay: Inhibition of human thrombin assessed as residual activity at 400 uM by spectrophotometry; method in brief: as §1
[4] = target: Coagulation factor X (Homo sapiens) (UniProt P00742); assay: Inhibition of human factor 10a assessed as residual activity at […] by spectrophotometry; method in brief: as §2
[5] = target: Prothrombin (Homo sapiens) (UniProt P00734); assay: Inhibition of human thrombin assessed as residual activity at 2.9 mM by spectrophotometry; method in brief: as §1
[6] = target: Coagulation factor X (Homo sapiens) (UniProt P00742); assay: Inhibition of human factor 10a assessed as residual activity at 2.6 mM by spectrophotometry; method in brief: as §2
[7] = target: Prothrombin (Homo sapiens) (UniProt P00734); assay: Inhibition of human thrombin assessed as residual activity at 4.3 mM by spectrophotometry; method in brief: as §1
[8] = target: Coagulation factor X (Homo sapiens) (UniProt P00742); assay: Inhibition of human factor 10a assessed as decrease in catalytic rate per uM of S-2772 hydrolysis at 2.6 mM by Michaelis-Menten analysis relative to control
Method in brief: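 Factor Xa kinetics: initial rates of S-2772 hydrolysis measured spectrophotometrically at pH 7.4 and 25 °C over a range of substrate levels, with and without inhibitor. The hyperbolic dependence of rate on substrate was fitted to obtain KM and VMAX. Catalytic rate was compared with the inhibitor-free reaction.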

Coagulation factor X (Homo sapiens), sequence (P00742 41-179 limits assumed): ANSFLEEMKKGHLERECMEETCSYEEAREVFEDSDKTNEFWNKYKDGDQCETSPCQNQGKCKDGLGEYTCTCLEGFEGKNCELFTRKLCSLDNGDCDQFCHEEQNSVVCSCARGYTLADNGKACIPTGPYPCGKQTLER
Coagulation factor X (Homo sapiens), sequence (P00742 235-488 limits assumed): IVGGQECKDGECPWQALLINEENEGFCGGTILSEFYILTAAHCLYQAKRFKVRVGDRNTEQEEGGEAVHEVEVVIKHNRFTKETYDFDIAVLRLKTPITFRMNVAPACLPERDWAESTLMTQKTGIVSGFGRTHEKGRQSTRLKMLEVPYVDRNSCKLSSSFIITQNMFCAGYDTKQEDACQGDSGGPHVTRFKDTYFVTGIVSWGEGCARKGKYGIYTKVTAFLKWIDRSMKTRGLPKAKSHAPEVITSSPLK

| Activity [1] | Activity [2] | Activity [3] | Activity [4] | Activity [5] | Structure (SMILES) | also measured |
| --- | --- | --- | --- | --- | --- | --- |
| inactive | inactive | – | – | – | CCOC(=O)c1c(C)oc2cc(OC)c(OS(=O)(=O)O)cc12 | – |
| inactive | inactive | – | – | – | CCOC(=O)c1c(C)oc2cc(OS(=O)(=O)O)c(OS(=O)(=O)O)cc12 | – |
| – | – | Active | Active | > 40% | COc1cc2oc(C)c(C(=O)O)c2cc1O | – |
| inactive | inactive | – | – | – | CCOC(=O)c1c(C)oc2cc(OS(=O)(=O)O)c(OC)cc12 | – |
| – | – | Active | Active | > 40% | Cc1oc2cc(OS(=O)(=O)O)c(OS(=O)(=O)O)cc2c1C(=O)O | Activity [6]: 75% |
| – | – | Active | Active | > 40% | COc1cc2c(C(=O)O)c(C)oc2cc1OS(=O)(=O)O | Activity [7]: Active; Activity [6]: 86%; fold change (FC) [8]: 3.6 |
| inactive | inactive | – | – | – | COc1cc2oc(C)c(COS(=O)(=O)O)c2cc1OS(=O)(=O)O | – |
| – | – | Active | Active | > 40% | COc1cc2oc(C)c(C(=O)O)c2cc1OS(=O)(=O)O | Activity [6]: 42% |
| – | – | Active | Active | > 40% | COc1cc2oc(C)c(CCC(=O)O)c2cc1OS(=O)(=O)O | – |

The next lines start with the compound.

| Structure (SMILES) | Activity [1] | Activity [2] | Activity [3] | Activity [4] | Activity [5] | also measured |
| --- | --- | --- | --- | --- | --- | --- |
| CCOC(=O)c1c(C)oc2cc(O)c(OC)cc12 | inactive | inactive | – | – | – | – |
| CCOC(=O)c1c(C)oc2cc(O)c(O)cc12 | inactive | inactive | – | – | – | – |
| Cc1oc2cc(O)c(O)cc2c1C(=O)O | – | – | Active | Active | > 40% | – |
| COc1cc2oc(C)c(CCC(=O)O)c2cc1O | – | – | Active | Active | > 40% | Activity [6]: > 40% |
| CCOC(=O)CCc1c(C)oc2cc(OC)c(O)cc12 | inactive | inactive | – | – | – | – |
| COc1cc2oc(C)c(CO)c2cc1O | inactive | inactive | – | – | – | – |
| CCOC(=O)c1c(C)oc2cc(OC)c(O)cc12 | inactive | inactive | – | – | – | – |
| CCOC(=O)CCc1c(C)oc2cc(OC)c(OS(=O)(=O)O)cc12 | inactive | inactive | – | – | – | – |
